# Published values from different studies.
# Protocols differ between the studies behind these lines.
# Target: Carbonic anhydrase 9 (CA9, Homo sapiens, UniProt Q16790)
# Read-out: enzyme activity
# Mode: inhibitor
Structure (SMILES),assay,endpoint,value
NS(=O)(=O)c1ccc(-n2nccc2-c2ccc(N3CCOCC3)cc2)cc1,,Ki,245 nM
NS(=O)(=O)c1ccc(CCNC2=NS(=O)(=O)c3ccc(Cl)cc3N2)cc1,stopped-flow,Ki,37.2 nM
Cc1ccc(-c2ccc(Nc3ccc(S(N)(=O)=O)cc3)nn2)cc1S(=O)(=O)N1CCCCC1,,IC50,7.94 nM
NS(=O)(=O)c1ccc(-n2nccc2-c2ccc(N3CCCCC3)cc2)cc1,,Ki,227 nM
Cc1ccc(C(=O)Nc2ccc(C(=O)Nc3cccc(S(N)(=O)=O)c3)cc2)s1,,IC50,409 nM
NS(=O)(=O)c1ccc(NC2=NC(=O)/C(=C\c3ccc(O)cc3)S2)cc1,,IC50,203 nM
COc1ccc(C(=O)/C=C/c2cc3c(cc2Br)OCO3)cc1S(N)(=O)=O,,Ki,8170 nM
Cn1cc(-c2cccc3oc(C(=O)NC4CCCN(CC(=O)Nc5ccc(S(N)(=O)=O)cc5)C4)cc23)nn1 (stereo not shown),,IC50,30.2 nM
COc1ccc(C(=O)/C=C/c2cccc3ccccc23)cc1S(N)(=O)=O,,Ki,1640 nM
COc1cc(/C=C2/SC(Nc3ccc(S(N)(=O)=O)cc3)=NC2=O)cc(OC)c1OC,,IC50,39.5 nM
